Measured values taken from ChEMBL document CHEMBL2311425, “Histone deacetylase (HDAC) inhibitors with a novel connecting unit linker region reveal a selectivity profile for HDAC4 and HDAC5 with improved activity against chemoresistant cancer cells” (J Med Chem, 2013).

Assays:
MDA-MB-231 [1] = assay: Potentiation of 40 uM cisplatin-induced toxicity in 1 uM cisplatin resistant human MDA-MB-231 cells at 1.5 uM pretreated for 48 hrs followed by 1 uM cisplatin treatment by MTT assay; type: functional
CAL-27 [2] = assay: Cytotoxicity against cisplatin sensitive human CAL27 cells after 72 hrs by MTT assay; type: functional, cell-based; details: CAL-27, 72 h
KYSE-510 [3] = assay: Potentiation of 0.75 uM cisplatin-induced toxicity in 0.5 uM cisplatin resistant human KYSE-510 cells at 1 uM pretreated for 48 hrs followed by 0.5 uM cisplatin treatment by MTT assay; type: functional
How it was run: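 Cisplatin-resistant Kyse510 CisR (derived by weekly cycles of cisplatin over 24−30 weeks), grown in RPMI 1640 with 10% FCS at 37 °C, 5% CO₂. Test agent added 48 h before cisplatin, then 72 h further incubation. Viability by MTT (read at 544/690 nm) relative to untreated control wells. Combination index by Chou−Talalay method. Mean of three experiments.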

CAL-27 [4] = assay: Potentiation of 5 uM cisplatin-induced toxicity in 1 uM cisplatin resistant human CAL27 cells at 0.5 uM pretreated for 48 hrs followed by 1 uM cisplatin treatment by MTT assay; type: functional
Histone deacetylase 11 = target: T1, Histone deacetylase 11 (Homo sapiens, UniProt Q96DB2); assay: Inhibition of human HDAC11 by fluorescence assay
T1 sequence (Q96DB2 whole entry): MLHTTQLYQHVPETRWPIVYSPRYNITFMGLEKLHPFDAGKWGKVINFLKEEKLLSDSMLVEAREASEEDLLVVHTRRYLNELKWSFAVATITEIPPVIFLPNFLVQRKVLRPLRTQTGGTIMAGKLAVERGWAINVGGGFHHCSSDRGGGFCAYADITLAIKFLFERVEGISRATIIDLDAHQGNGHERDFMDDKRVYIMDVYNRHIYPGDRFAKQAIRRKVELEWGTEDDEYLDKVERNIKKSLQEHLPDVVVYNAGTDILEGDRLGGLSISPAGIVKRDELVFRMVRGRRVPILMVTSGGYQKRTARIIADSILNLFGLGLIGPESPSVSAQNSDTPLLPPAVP

KYSE-510 [5] = assay: Potentiation of cisplatin-induced toxicity in cisplatin resistant human KYSE-510 cells at 1 uM pretreated for 48 hrs followed by cisplatin treatment by MTT assay; type: functional
How it was run: (§1)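 Resistant sublines pretreated 48 h with 1 μM HDAC inhibitor, then cisplatin over a concentration range for 72 h; MTT viability read at 544/690 nm. Cisplatin IC50 from four-parameter logistic fit of pooled data (≥3 experiments, triplicate); shift factor = IC50 of cisplatin alone divided by IC50 of the combination.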

MDA-MB-231 [6] = assay: Potentiation of cisplatin-induced toxicity in cisplatin resistant human MDA-MB-231 cells at 1 uM pretreated for 48 hrs followed by cisplatin treatment by MTT assay; type: functional; how it was run: as §1
KYSE-510 [7] = assay: Potentiation of 1 uM cisplatin-induced toxicity in 0.5 uM cisplatin resistant human KYSE-510 cells at 1 uM pretreated for 48 hrs followed by 0.5 uM cisplatin treatment by MTT assay; type: functional
CAL-27 [8] = assay: Potentiation of 10 uM cisplatin-induced toxicity in 1 uM cisplatin resistant human CAL27 cells at 1.5 uM pretreated for 48 hrs followed by 1 uM cisplatin treatment by MTT assay; type: functional
A2780 [9] = assay: Potentiation of 5 uM cisplatin-induced toxicity in 5 uM cisplatin resistant human A2780 cells at 1 uM pretreated for 48 hrs followed by 5 uM cisplatin treatment by MTT assay; type: functional
MDA-MB-231 [10] = assay: Potentiation of 5 uM cisplatin-induced toxicity in 1 uM cisplatin resistant human MDA-MB-231 cells at 0.25 uM pretreated for 48 hrs followed by 1 uM cisplatin treatment by MTT assay; type: functional
A2780 [11] = assay: Potentiation of 5 uM cisplatin-induced toxicity in 5 uM cisplatin resistant human A2780 cells at 1.5 uM pretreated for 48 hrs followed by 5 uM cisplatin treatment by MTT assay; type: functional
KYSE-510 [12] = assay: Potentiation of 8 uM cisplatin-induced toxicity in 0.5 uM cisplatin resistant human KYSE-510 cells at 1.5 uM pretreated for 48 hrs followed by 0.5 uM cisplatin treatment by MTT assay; type: functional
KYSE-510 [13] = assay: Potentiation of 3.16 uM cisplatin-induced toxicity in 0.5 uM cisplatin resistant human KYSE-510 cells at 0.5 uM pretreated for 48 hrs followed by 0.5 uM cisplatin treatment by MTT assay; type: functional
KYSE-510 [14] = assay: Cytotoxicity against cisplatin resistant human KYSE-510 cells after 72 hrs by MTT assay; type: functional, cell-based; details: KYSE-510, 72 h
KYSE-510 [15] = assay: Potentiation of 3.16 uM cisplatin-induced toxicity in 0.5 uM cisplatin resistant human KYSE-510 cells at 0.25 uM pretreated for 48 hrs followed by 0.5 uM cisplatin treatment by MTT assay; type: functional
Histone deacetylase = assay: Inhibition of HDAC in human A2780 cells after 18 hrs by fluorescence assay; type: cell-based
CAL-27 [16] = assay: Potentiation of 10 uM cisplatin-induced toxicity in 1 uM cisplatin resistant human CAL27 cells at 0.25 uM pretreated for 48 hrs followed by 1 uM cisplatin treatment by MTT assay; type: functional
MDA-MB-231 [17] = assay: Potentiation of […] cisplatin-induced toxicity in 1 uM cisplatin resistant human MDA-MB-231 cells at 0.5 uM pretreated for 48 hrs followed by 1 uM cisplatin treatment by MTT assay; type: functional
A2780 [18] = assay: Potentiation of 1 uM cisplatin-induced toxicity in 5 uM cisplatin resistant human A2780 cells at 1.5 uM pretreated for 48 hrs followed by 5 uM cisplatin treatment by MTT assay; type: functional
MDA-MB-231 [19] = assay: Potentiation of 5 uM cisplatin-induced toxicity in 1 uM cisplatin resistant human MDA-MB-231 cells at 0.5 uM pretreated for 48 hrs followed by 1 uM cisplatin treatment by MTT assay; type: functional
A2780 [20] = assay: Potentiation of 20 uM cisplatin-induced toxicity in 5 uM cisplatin resistant human A2780 cells at 0.25 uM pretreated for 48 hrs followed by 5 uM cisplatin treatment by MTT assay; type: functional
MDA-MB-231 [21] = assay: Potentiation of 40 uM cisplatin-induced toxicity in 1 uM cisplatin resistant human MDA-MB-231 cells at 0.5 uM pretreated for 48 hrs followed by 1 uM cisplatin treatment by MTT assay; type: functional
A2780 [22] = assay: Potentiation of 10 uM cisplatin-induced toxicity in 5 uM cisplatin resistant human A2780 cells at 0.5 uM pretreated for 48 hrs followed by 5 uM cisplatin treatment by MTT assay; type: functional

## Cc1cc(C)cc(C(=O)NOCCCCCC(=O)NO)c1
MDA-MB-231 [1]
  Activity: Dose-dependent effect
  fractional inhibitory concentration index (FICI): 0.84
CAL-27 [2]
  IC50: 1030 nM
KYSE-510 [3]
  Activity: Dose-dependent effect
  fractional inhibitory concentration index (FICI): 0.05
CAL-27 [4]
  Activity: Dose-dependent effect
  fractional inhibitory concentration index (FICI): 0.45
Histone deacetylase 11
  IC50: 852 nM
KYSE-510 [5]
  Activity: Dose-dependent effect
  fold change (FC): 18.8
MDA-MB-231 [6]
  Activity: Dose-dependent effect
  fold change (FC): 3.53
KYSE-510 [7]
  Activity: Dose-dependent effect
  fractional inhibitory concentration index (FICI): 0.05
CAL-27 [8]
  Activity: Dose-dependent effect
  fractional inhibitory concentration index (FICI): 0.2
A2780 [9]
  Activity: Dose-dependent effect
  fractional inhibitory concentration index (FICI): 0.64
MDA-MB-231 [10]
  Activity: Dose-dependent effect
  fractional inhibitory concentration index (FICI): <0.2
A2780 [11]
  Activity: Dose-dependent effect
  fractional inhibitory concentration index (FICI): 0.81
KYSE-510 [12]
  Activity: Dose-dependent effect
  fractional inhibitory concentration index (FICI): 0.16
KYSE-510 [13]
  Activity: Dose-dependent effect
  fractional inhibitory concentration index (FICI): 0.09
KYSE-510 [14]
  IC50: 2480 nM
KYSE-510 [15]
  Activity: Dose-dependent effect
  fractional inhibitory concentration index (FICI): 0.18
Histone deacetylase
  IC50: 650 nM
CAL-27 [16]
  Activity: Dose-dependent effect
  fractional inhibitory concentration index (FICI): 0.85
MDA-MB-231 [17]
  Activity: Dose-dependent effect
  fractional inhibitory concentration index (FICI): 0.81
A2780 [18]
  Activity: Dose-dependent effect
  fractional inhibitory concentration index (FICI): 0.97
MDA-MB-231 [19]
  Activity: Dose-dependent effect
  fractional inhibitory concentration index (FICI): <0.2
A2780 [20]
  Activity: Dose-dependent effect
  fractional inhibitory concentration index (FICI): 0.76
MDA-MB-231 [21]
  Activity: Dose-dependent effect
  fractional inhibitory concentration index (FICI): 0.88
A2780 [22]
  Activity: Dose-dependent effect
  fractional inhibitory concentration index (FICI): 0.69
